Measurements pooled from the literature.
Protocols differ between the studies behind these lines.
Route: oral

SMILES | test system | conditions | bioavailability
C=CCn1c(=O)c2cnc(Nc3ccc(N4CCN(C)CC4)cc3)nc2n1-c1ccc2c(n1)[C@@](O)(CC)CC2 | mouse, plasma | 60 mg/kg | 98%
Cc1cc(-c2ccnc3[nH]cc(F)c23)cc(F)c1[C@@]1(O)[C@H](C)CN(C2CCS(=O)(=O)CC2)C[C@@H]1C | male CD-1 mouse, plasma | 3 mg/kg | 37.7%
FC(F)(F)CN1CC(n2cc(Oc3ccn4nc(Cl)cc4n3)cn2)C1 | FVB mouse, blood | single dose | 46%
Cc1nc2ccc(OCc3ccc(C(F)(F)F)cc3)cc2[nH]1 | male BALB/c mouse, plasma | 10 mg/kg | 35%
Cc1ccc(OCC(=O)N[C@@H](Cc2c[nH]c3ccccc23)C(=O)OC(C)C)cc1 | male Sprague-Dawley mouse, plasma | 20 mg/kg | 39%
O=C1CCC(N2Cc3cc(C4CCN(Cc5ccccc5)CC4)ccc3C2=O)C(=O)N1 (centres unmarked) | male CD-1 mouse, plasma | 3 mg/kg | 63.8%
COCC(=O)N1CCc2[nH]c3c(Cl)c(Cl)ccc3c2[C@@H]1C | C57BL/6 mouse, blood | 20 mg/kg | 12.5%
OCc1ccc(-c2nn(Cc3ccccc3)c3ccccc23)o1 | male CD-1 mouse, plasma | 10 mg/kg | 11%
Oc1ccc([C@@H]2Oc3ccc(O)cc3[C@@H]3CCC[C@@H]32)cc1 | male C57BL/6 mouse, plasma | 10 mg/kg | 14%
Cc1cc(-c2ccnc3[nH]cc(F)c23)cc(F)c1[C@@]1(O)[C@H](C)CN(C(=O)CN)C[C@@H]1C | male CD-1 mouse, plasma | 3 mg/kg | 30.7%
CN(C)C(=O)c1cc2cnc(Nc3ccc(-c4ccc5c(=O)cc(N6CCOCC6)oc5c4)cc3)nc2n1C1CCCC1.Cl | BALB/c mouse, plasma | 20 mg/kg | 29%
CC(C)[C@@H](CS(=O)(=O)C(C)C)N1C(=O)[C@@](C)(CC(=O)O)C[C@H](c2cccc(Cl)c2)[C@H]1c1ccc(Cl)cc1 | FVB mouse, plasma | 20 mg/kg, single dose | 16%
CCOC(=O)C1=C(CN2CCC[C@@H]2C(=O)Nc2ccc(B(O)O)cc2)NC(c2nccs2)=N[C@H]1c1ccc(F)cc1Br | CD-1 mouse, plasma | 10 mg/kg | 10.4%
NCc1ccc(-c2nn(Cc3ccccc3)c3ccccc23)o1 | male CD-1 mouse, plasma | 10 mg/kg | 34%
